Source: the M2OR odorant receptor database

What was measured:
Conditions in all cases: stereoisomer not certain
UniProt Q8VGX8 = biological target: T1, UniProt Q8VGX8
T1 sequence (whole entry): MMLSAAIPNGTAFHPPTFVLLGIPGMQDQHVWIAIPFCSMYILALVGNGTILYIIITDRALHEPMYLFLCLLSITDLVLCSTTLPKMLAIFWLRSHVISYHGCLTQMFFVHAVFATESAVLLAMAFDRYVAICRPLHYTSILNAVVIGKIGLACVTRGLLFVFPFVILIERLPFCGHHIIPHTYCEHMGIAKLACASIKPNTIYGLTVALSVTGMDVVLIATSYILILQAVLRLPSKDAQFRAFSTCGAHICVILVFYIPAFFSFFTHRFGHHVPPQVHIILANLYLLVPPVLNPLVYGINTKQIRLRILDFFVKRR
How it was run: (§1)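 Transient luciferase assays in mammalian cell lines were common, though methods varied by source. The values come from published papers and their supplementary material, with extra details from the original authors when needed. Responsive refers to a measured signal the original authors judged statistically different from baseline, and non-responsive (inactive) to the remainder.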

UniProt Q8VH18 = biological target: UniProt Q8VH18
How it was run: as §1

UniProt Q8VGL0 = biological target: T2, UniProt Q8VGL0
T2 sequence (whole entry): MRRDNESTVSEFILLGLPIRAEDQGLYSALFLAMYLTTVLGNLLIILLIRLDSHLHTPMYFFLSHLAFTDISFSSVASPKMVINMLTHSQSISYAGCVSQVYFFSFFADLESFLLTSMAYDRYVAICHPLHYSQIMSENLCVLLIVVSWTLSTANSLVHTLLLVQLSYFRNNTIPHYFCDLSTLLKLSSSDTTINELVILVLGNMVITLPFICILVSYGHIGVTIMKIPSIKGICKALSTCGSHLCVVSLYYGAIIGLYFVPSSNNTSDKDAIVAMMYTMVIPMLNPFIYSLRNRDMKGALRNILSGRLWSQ
How it was run: as §1

UniProt Q8VGU3 = biological target: T3, UniProt Q8VGU3
T3 sequence (whole entry): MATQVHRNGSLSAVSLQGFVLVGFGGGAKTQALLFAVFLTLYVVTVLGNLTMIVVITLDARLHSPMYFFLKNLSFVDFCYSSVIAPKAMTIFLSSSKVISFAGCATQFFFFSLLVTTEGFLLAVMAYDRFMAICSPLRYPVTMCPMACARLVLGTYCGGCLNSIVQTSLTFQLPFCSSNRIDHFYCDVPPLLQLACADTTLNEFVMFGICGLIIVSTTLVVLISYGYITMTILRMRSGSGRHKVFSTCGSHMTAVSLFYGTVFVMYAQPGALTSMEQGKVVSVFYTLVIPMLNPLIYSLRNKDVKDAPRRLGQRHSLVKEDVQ
How it was run: as §1

UniProt Q8VGV7 = biological target: T4, UniProt Q8VGV7
T4 sequence (whole entry): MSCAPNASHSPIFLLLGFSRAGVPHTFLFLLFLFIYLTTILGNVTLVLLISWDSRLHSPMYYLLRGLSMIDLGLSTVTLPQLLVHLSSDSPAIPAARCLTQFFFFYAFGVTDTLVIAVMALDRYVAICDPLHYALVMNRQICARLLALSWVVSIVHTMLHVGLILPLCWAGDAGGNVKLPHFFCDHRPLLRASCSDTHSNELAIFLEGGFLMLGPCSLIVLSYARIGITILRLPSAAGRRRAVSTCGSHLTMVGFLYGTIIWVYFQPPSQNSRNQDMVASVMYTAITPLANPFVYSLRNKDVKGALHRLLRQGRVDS
How it was run: as §1

UniProt Q8VGX3 = biological target: T5, UniProt Q8VGX3
T5 sequence (whole entry): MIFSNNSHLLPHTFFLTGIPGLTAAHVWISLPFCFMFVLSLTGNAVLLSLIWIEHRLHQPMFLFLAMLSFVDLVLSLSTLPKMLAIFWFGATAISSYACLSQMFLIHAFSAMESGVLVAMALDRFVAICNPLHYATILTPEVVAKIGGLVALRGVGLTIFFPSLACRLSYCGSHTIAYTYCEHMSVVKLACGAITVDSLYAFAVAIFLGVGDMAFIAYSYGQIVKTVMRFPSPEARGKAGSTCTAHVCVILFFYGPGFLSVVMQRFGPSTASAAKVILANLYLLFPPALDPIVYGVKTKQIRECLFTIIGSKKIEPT
How it was run: as §1

UniProt Q8VGX5 = biological target: T6, UniProt Q8VGX5
T6 sequence (whole entry): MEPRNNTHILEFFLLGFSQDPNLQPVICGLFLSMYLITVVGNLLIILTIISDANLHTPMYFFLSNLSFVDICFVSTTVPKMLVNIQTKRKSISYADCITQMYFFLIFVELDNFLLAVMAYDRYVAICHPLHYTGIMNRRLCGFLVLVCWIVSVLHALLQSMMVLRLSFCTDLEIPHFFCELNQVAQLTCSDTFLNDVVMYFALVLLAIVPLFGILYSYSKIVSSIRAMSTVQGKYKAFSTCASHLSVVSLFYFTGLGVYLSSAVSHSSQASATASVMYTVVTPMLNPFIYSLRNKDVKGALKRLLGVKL
How it was run: as §1

UniProt Q8VGZ2 = biological target: T7, UniProt Q8VGZ2
T7 sequence (whole entry): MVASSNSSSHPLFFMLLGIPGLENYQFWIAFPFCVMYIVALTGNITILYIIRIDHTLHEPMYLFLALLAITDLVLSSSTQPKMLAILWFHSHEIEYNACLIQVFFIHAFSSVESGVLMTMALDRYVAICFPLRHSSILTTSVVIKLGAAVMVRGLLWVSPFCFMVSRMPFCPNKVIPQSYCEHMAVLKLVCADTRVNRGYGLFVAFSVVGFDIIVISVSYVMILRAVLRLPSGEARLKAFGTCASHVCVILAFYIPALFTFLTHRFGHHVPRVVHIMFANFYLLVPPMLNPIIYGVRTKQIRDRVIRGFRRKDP
How it was run: as §1

UniProt Q8VGZ7 = biological target: T8, UniProt Q8VGZ7
T8 sequence (whole entry): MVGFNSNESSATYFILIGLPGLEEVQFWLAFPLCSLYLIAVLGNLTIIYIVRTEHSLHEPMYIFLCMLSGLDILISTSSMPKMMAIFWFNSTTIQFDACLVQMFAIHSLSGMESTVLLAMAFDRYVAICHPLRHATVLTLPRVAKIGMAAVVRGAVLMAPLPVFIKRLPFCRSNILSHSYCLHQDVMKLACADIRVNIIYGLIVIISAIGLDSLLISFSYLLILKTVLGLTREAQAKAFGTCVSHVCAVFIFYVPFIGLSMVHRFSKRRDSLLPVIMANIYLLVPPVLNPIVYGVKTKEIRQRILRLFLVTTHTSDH
How it was run: as §1

UniProt Q8VH16 = biological target: T9, UniProt Q8VH16
T9 sequence (whole entry): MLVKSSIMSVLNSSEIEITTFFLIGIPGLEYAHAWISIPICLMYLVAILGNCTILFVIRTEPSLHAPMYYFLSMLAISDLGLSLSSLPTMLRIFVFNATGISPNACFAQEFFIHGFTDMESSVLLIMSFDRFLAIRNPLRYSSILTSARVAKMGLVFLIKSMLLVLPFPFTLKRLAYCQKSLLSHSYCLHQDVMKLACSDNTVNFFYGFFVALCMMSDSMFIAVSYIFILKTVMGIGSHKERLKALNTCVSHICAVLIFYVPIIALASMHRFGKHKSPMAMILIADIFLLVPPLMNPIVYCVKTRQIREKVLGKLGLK
How it was run: as §1

UniProt Q8VH20 = biological target: T10, UniProt Q8VH20
T10 sequence (whole entry): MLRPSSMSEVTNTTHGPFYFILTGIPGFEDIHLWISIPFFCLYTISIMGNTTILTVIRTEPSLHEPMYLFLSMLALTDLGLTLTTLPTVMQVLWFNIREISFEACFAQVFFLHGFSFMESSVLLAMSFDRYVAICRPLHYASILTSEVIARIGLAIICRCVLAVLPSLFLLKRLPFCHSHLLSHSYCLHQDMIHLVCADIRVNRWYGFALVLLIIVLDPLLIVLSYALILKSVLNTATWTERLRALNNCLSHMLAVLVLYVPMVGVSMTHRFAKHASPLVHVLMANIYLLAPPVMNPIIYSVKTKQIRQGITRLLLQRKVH
How it was run: as §1

Measured: odorant receptor agonist call

UniProt Q8VH18, sequence (Q8VH18 as listed by the source): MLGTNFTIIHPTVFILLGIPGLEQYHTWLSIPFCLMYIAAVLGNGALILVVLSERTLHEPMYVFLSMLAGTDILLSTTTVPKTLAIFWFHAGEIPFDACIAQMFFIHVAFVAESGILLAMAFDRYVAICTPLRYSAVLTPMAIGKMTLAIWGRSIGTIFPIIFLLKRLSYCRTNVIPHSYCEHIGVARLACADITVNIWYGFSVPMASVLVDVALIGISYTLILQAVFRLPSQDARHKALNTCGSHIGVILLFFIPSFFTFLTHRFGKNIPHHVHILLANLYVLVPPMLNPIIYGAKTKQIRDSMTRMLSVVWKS

O=C(O)CCCCCCCBr
active: UniProt Q8VGX8 | UniProt Q8VH18

COc1ccc(C=O)cc1
inactive: UniProt Q8VGL0 | UniProt Q8VGU3 | UniProt Q8VGV7 | UniProt Q8VGX3 | UniProt Q8VGX5 | UniProt Q8VGZ2 | UniProt Q8VGZ7 | UniProt Q8VH16 | UniProt Q8VH20

OCc1ccc2c(c1)OCO2
inactive: UniProt Q8VGL0 | UniProt Q8VGU3 | UniProt Q8VGV7 | UniProt Q8VGX3 | UniProt Q8VGX5 | UniProt Q8VGZ2 | UniProt Q8VGZ7 | UniProt Q8VH16 | UniProt Q8VH20
